Beta apoptosis = inhibitors of cytokine-induced beta cell apoptosis, primary screen, luminescence. AID 435005, 2010. INS-1E cytokine-induced death, ATP luminescence, 48 h; percent of positive-control rescue, neutral wells zero. hit rate 0.8% among 300,000. protection from apoptosis, % (concentration not given with the values);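 active = Every replicate reaches about 75%, or at least half do and their mean reaches it too, limit read from the data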;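 also: 0% = cytokine-treated negative control wells and 100% = positive control rescue; higher means more ATP so stronger rescue from cytokine killing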
XBP1 UPR activ = activators of adaptive XBP1 UPR arm, primary screen, cell-based, CHO-XBP1 luciferase reporter, luminescence, uHTS. hit rate 0.33% among 330,000. AID 463104, 2010. IRE1-XBP1 UPR activation; percent of tunicamycin response, DMSO as zero. activation, % at 20 µM;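 active = versus positive control, 20 µM dose yields 30% or more activation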;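 also: 100% = tunicamycin at 10 µg/mL and 0% = DMSO only wells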
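Material: CHO-XBP1 cells stably carrying IRE1-XBP1-driven luciferase reporter | Medium: F12 with 10% serum | Compound dosing: 20 µM single concentration, DMSO 1% | Incubation: Overnight seeding at 37 °C, 6 h compound treatment at 37 °C | Detection: Steady-Glo luminescence read | Read-out basis: % activation of reporter signal versus tunicamycin and DMSO controls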
SKKanGAS inh = S. pyogenes SKKanGAS growth inhibitors in kanamycin, primary screen, streptokinase expression inhibitor project, SKKanGAS strain, BacTiter-Glo luminescence. hit rate 1.3% among 300,000. 6 h. inhibition, % at 7.5 µM;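 active = mean replicate score, as percent of positive control median, at least 50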;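 also: strain carries kanamycin resistance gene driven by streptokinase promoter and grows in 40 µg/ml kanamycin; loss of luminescence reflects streptokinase promoter inhibition or plain growth inhibition; 0% = median of DMSO wells and 100% = positive control at its reference dose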
Mdm2 MdmX PPI = inhibitors of human Mdm2-MdmX association, primary screen, cell-based, luminescence, split luciferase, SaOS-2, uHTS | SaOS-2 split-luciferase Mdm2/MdmX complementation | AID 485346, 2010 | hit rate 3% among 330,000 | Protein Mdm4 (Homo sapiens) + E3 ubiquitin-protein ligase Mdm2 (Homo sapiens), … | inhibition, % at 8 µM;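 active = inhibition of at least 50% at 8 µM in the primary screen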
Target sequence (O15151 whole entry, looked up): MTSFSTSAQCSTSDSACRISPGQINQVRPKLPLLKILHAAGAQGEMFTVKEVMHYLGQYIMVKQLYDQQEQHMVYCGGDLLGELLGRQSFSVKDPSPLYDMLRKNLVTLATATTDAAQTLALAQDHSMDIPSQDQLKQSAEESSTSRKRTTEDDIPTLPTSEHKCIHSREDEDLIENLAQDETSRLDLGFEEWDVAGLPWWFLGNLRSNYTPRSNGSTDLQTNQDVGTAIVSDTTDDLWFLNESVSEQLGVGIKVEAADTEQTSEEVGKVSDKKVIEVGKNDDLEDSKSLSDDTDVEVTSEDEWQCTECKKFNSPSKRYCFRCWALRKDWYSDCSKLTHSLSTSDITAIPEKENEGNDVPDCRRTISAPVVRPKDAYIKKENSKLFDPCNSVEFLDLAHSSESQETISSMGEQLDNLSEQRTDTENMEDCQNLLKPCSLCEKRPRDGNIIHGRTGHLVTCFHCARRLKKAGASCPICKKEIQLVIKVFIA
Target sequence (Q00987 whole entry, looked up): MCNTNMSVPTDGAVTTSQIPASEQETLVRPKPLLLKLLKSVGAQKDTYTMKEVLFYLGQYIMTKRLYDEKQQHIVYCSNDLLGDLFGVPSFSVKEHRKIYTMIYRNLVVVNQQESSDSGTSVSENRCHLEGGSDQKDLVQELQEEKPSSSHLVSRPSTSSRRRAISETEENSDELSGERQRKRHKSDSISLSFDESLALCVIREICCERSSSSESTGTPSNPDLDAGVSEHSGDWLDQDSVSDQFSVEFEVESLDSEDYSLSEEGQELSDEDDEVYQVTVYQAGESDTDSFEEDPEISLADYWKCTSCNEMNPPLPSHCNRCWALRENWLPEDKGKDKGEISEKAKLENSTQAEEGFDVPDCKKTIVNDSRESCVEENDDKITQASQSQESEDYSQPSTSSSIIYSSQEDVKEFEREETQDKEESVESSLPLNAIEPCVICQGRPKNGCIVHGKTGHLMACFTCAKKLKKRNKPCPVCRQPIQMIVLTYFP
CSC inhib = cancer stem cell viability inhibitors, primary screen, luminescence | inhibition, % at 7.5 µM | cancer stem cell-like cells viability | AID 2717, 2010 | hit rate 1.1% among 300,000; in the data active = inhibition above about 75%; tested in HMLE shEcad cells
UPR CHOP act = activators of apoptotic CHOP UPR arm, primary screen, cell-based, CHO-CHOP luciferase reporter, luminescence, uHTS; activation, % at 10 µM; hit rate 0.34% among 330,000; AID 449763, 2010; UPR activation; percent of tunicamycin response over DMSO baseline;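 active = at 10 µM dose, activation of 40% or more, normalized to positive control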;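 also: 100% = tunicamycin at 10 µg/mL and 0% = DMSO alone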
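Evaluation: % reporter activation, DMSO baseline versus tunicamycin full activation; System: CHO-CHOP luciferase reporter cell line; Input: 500 cells/well; Incubation: 6 h compound treatment, 37 °C; Measured by: Steady-Glo luciferase luminescence; Dosing: one dose, 10 µM in 0.5% DMSO; Buffer or medium: F12 medium, 10% FBS; Benchmarks: positive tunicamycin 10 µg/mL, negative DMSO alone.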
* hit, by the source's call; ? = inconclusive; nt = no result shown. A selection: hits, their analogues and other compounds. The true share with any hit is near 4.8%.

SMILES | Beta apoptosis | XBP1 UPR activ | SKKanGAS inh | Mdm2 MdmX PPI | CSC inhib | UPR CHOP act
Cc1c(C(=O)Nc2c(C)n(C)n(-c3ccccc3)c2=O)oc2ccc(Cl)cc12 | -3 | -3 | -3 | 8 | 2 | -2
CCOc1ccc(NC(=O)CSc2nnc(Cc3ccccc3)c(=O)n2N)cc1 | -6 | -2 | 55* | 15 | nt | 0
COc1ccc(Cn2nnnc2C(C(C)C)N(Cc2ccco2)Cc2cccs2)cc1 (stereo not given) | 3 | -2 | 4 | -36 | 77* | 0
CC(=O)O[C@H]1C(=O)[C@@]2(C)[C@H]([C@H](OC(=O)c3ccccc3)[C@]3(O)C[C@H](OC(=O)[C@H](O)C(NC(=O)c4ccccc4)c4ccccc4)C(C)=C1C3(C)C)[C@]1(OC(C)=O)CO[C@@H]1C[C@@H]2O (stereo not given in full) | 9 | 3 | 0 | 48 | ? | 2
COc1ccc2sc(-c3ccc(N(C)C)cc3)c(C#CCCO)c2c1 | 3 | 10 | nt | 47 | 122* | 2
CC(=O)Nc1ccc(NC(=O)CSc2nnc(NC(=O)c3ccc(Br)o3)s2)cc1 | 17 | -3 | 73* | 21 | 28 | -1
CCN(c1ccc(OC)cc1)S(=O)(=O)N1CCCC(C(=O)NCc2cccc(C)c2)C1 (stereo not given) | -3 | 0 | -3 | 2 | 2 | 2
COc1cc(NC(=O)Nc2ccc3c(c2)OCO3)cc(OC)c1OC | -3 | 3 | 0 | -24 | -24 | 0
Oc1ccc(-c2cnc(-c3ccc(O)cc3)nc2)cc1 | -6 | 4 | -10 | -122 | 98* | 7
CCOC(=O)c1sc2nccc(N(C)C)c2c1N=CNOCc1c(F)cccc1Cl | nt | -1 | 52* | 31 | 35 | -1
CN(C)S(=O)(=O)c1cccc(COC(=O)c2cnccn2)c1 | -6 | 1 | 11 | 7 | -2 | 1
Cc1ccccc1NC(=O)C(=Cc1ccc(C(=O)O)cc1)C(=O)Nc1ccccc1C | nt | nt | 4 | nt | nt | nt
Cc1ccc(-c2nn(-c3ccccc3)cc2/C=C2\SC(=S)N(CC(=O)O)C2=O)cc1 | 10 | -2 | 55* | 11 | 55 | 0
O=C(c1ccc(-c2ccccc2)cc1)c1ccc([N+](=O)[O-])cc1 | 1 | 4 | 0 | -2 | -3 | -1
CCC[C@@H]1C[C@@H](C(=O)N[C@@H](C2O[C@H](SC)[C@H](O)[C@@H](O)[C@H]2O)[C@H](C)Cl)N(C)C1 (stereo not given in full) | 4 | -4 | 104* | -29 | -7 | -2
CCCCCCCOc1ccc(OC(=O)c2cccnc2)cc1 | 2 | 9 | -2 | 26 | 96* | 1
Cc1nn(Cc2ccc(Cl)cc2)c(C)c1NC(=O)c1cc(-c2ccc3c(c2)OCO3)on1 | 25 | -3 | 18 | -6 | 83* | 0
O=C(Nc1ccc(Cl)c(Cl)c1)Nc1ccccc1O | 6 | 0 | 14 | -221 | 93* | 4
O=C(Nc1ccc(C(=O)NC2CCCCC2)cc1)c1cccnc1 | 100* | -1 | -2 | 11 | 0 | -1
O=C([O-])c1cc(-c2ccccc2)cc(-c2ccccc2)[n+]1Cc1ccccc1 | 122* | 5 | 2 | 17 | 0 | 4
O=C(N/N=C/c1ccco1)c1cc(C2CC2)nc2ccccc12 | -7 | 0 | -1 | 6 | 17 | 1
Clc1ccc(-c2cn(-c3ccc(Cl)cc3)c3[n+]2CCCCC3)cc1 | 30 | -2 | 0 | 37 | -12 | 0
CC(=O)O[C@H]1CC[C@]2(C)[C@H]3CC=C4[C@@H]5[C@@H](C)[C@H](C)CC[C@]5(C(=O)O)CC[C@@]4(C)[C@]3(C)CC[C@H]2C1(C)C | 15 | 16 | 107* | 35 | -16 | 1
C=CC[n+]1c(-c2ccc(OCC)cc2)csc1NNC(=O)Nc1ccccc1 | 99* | -2 | 18 | 10 | ? | 1
O=c1c(Cl)c(NCc2ccc(F)cc2)cnn1C12CC3CC(CC(C3)C1)C2 | 9 | 3 | -7 | -11 | 75* | 1
SMILES | Beta apoptosis | XBP1 UPR activ | SKKanGAS inh | Mdm2 MdmX PPI | CSC inhib | UPR CHOP act
C[n+]1ccc(/C=N/Nc2nc(Cl)c(C#N)c(Cl)c2Cl)cc1 | nt | -2 | 91* | 23 | -7 | 0
O=C(NCc1ccc(Cl)cc1)c1cccc(NC(=O)c2ccccc2)c1 | 11 | -1 | 8 | 29 | 111* | -2
CCC1CCCCN1C(=O)c1cc(COc2ccc3ncccc3c2)on1 (stereo not given) | 113* | -1 | -7 | -24 | -4 | 4
CCOC(=O)c1ccc(NC(=S)NN)cc1 | 5 | -1 | 70* | -21 | -8 | -1
Clc1ccc(/C=C/c2nc3ccccc3[nH]2)cc1 | 31 | -4 | 17 | -77 | 76* | -3
COc1ccc2c(c1)OC[C@H]1[C@H]2N2C(=O)c3cc(Br)ccc3NC(=O)[C@@]2(C)[C@H]1c1ccccc1 | 5 | -5 | nt | 17 | -9 | 0
CCN1CCN(C(=O)c2cc(COc3ccc4ncccc4c3)on2)CC1 | 45 | -1 | -1 | -6 | 7 | -2
Cc1ccccc1OCCn1c(C)nc2ccccc21 | 78* | -3 | 4 | 14 | 18 | 1
Cc1ccc(N(C(=O)CNC(=O)c2ccco2)C(C(=O)NC2CCCC2)c2cccnc2)cc1F (stereo not given) | -5 | 1 | 0 | 16 | -3 | 1
Cc1c(Cl)cccc1Nc1nc(N)nc(CN2CCc3ccccc3C2)n1 | 2 | -1 | 80* | 16 | 18 | 3
C(=N\Nc1nc2ccccc2[nH]1)/c1c[nH]c2ccccc12 | 119* | 1 | 64* | -7 | -4 | 8
O=C(NC(=S)NC1CCS(=O)(=O)C1)c1ccccc1Br (stereo not given) | 1 | -5 | 4 | 10 | 3 | -1
COc1ccc(/C=C(/NC(=O)c2ccco2)C(=O)Nc2ccc(C(=O)O)cc2)cc1 | 0 | -1 | 20 | 6 | -4 | 0
CCOC(=O)C1=C(C)NC2=C(C(=O)c3ccccc32)C1c1ccc([N+](=O)[O-])o1 (stereo not given) | -12 | -1 | 57* | 5 | 4 | 0
Cc1cc(NC(=O)c2ccc(Cn3nc(C)c(Br)c3C)o2)no1 | nt | -1 | 7 | 31 | 2 | 0
CCC(C)NC(=O)c1cccc(OCc2c(C)noc2C)c1 (stereo not given) | 7 | -1 | 8 | -20 | -12 | -1
O=C(Nc1ccccc1SCC1CSc2nc3ccccc3c(=O)n21)c1ccccc1 (stereo not given) | 4 | -1 | -1 | 15 | -3 | -1
CC1(CCc2ccccc2)NC(=O)N(CC(=O)N2CC(=O)Nc3ccccc32)C1=O (stereo not given) | -4 | 2 | -10 | -40 | -24 | 1
O=C(CCl)N(c1ccccc1)c1ccccc1 | nt | nt | 11 | nt | nt | nt
CCCCn1c(N)c(N(Cc2ccccc2OC)C(=O)c2sccc2C)c(=O)[nH]c1=O | -6 | -2 | 1 | 2 | 2 | 1
COc1ccc(OC)c2nc(-c3ccc4c(c3)OCO4)ccc12 | 5 | 0 | -6 | -148 | -2 | 3
O=C(NCc1ccco1)c1cc2ccc(O)cc2oc1=O | 7 | -6 | 60* | 29 | 20 | 4

High-throughput results: PubChem, several laboratories
